Data set [1] in a line: Displacement of [3H]-UDP from chimpanzee P2Y14 receptor expressed in HEK293 cells. It counts as cell-based, Pan troglodytes. In general terms: Displacement assays read how much labelled ligand stays bound in the presence of the test substance.
Data set [2] is described as follows: Antagonist activity at chimpanzee P2Y14 receptor expressed in HEK293 cells assessed as calcium flux by FLIPR assay. Conditions: Pan troglodytes. It counts as functional, cell-based. On the technique in general: Calcium assays in cells follow changes in intracellular calcium, usually with a dye or a luminescent sensor.
For another data set, the target named is T1, P2Y purinoceptor 14 (Mus musculus, UniProt Q9ESG6).
T1 sequence (Q9ESG6 whole entry): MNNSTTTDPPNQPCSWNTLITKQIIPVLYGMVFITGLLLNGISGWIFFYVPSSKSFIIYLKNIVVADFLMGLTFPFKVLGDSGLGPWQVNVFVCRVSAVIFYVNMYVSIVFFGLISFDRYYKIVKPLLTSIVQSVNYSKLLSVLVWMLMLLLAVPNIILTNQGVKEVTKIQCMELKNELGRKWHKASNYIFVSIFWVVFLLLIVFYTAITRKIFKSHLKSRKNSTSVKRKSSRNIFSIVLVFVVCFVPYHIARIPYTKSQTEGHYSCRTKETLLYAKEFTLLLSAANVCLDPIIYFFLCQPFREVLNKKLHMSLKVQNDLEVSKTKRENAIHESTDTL
In words: Antagonist activity at mouse P2Y14 receptor expressed in HEK293 cells assessed as calcium flux by FLIPR assay. It is filed as functional, cell-based.

Data set [3] is described as follows: Metabolic stability in C57BL/6 mouse Hepatocyte assessed as parent compound remaining at 20 uM after 2 hrs. It counts as ADME, cell-based. Conditions: hepatocytes, read-out: Stability. The method in brief:
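Hepatocytes were isolated from mouse liver by two-step perfusion with 50 U/mL collagenase. Compound was incubated with the hepatocytes for 2 h, and metabolic stability was read out as the percentage of parent drug remaining.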

Data set [4] has as its system Mus musculus. In words: Intrinsic clearance in C57BL/6 mouse at 2 mg/kg, iv administered in 60% PEG-200. More on the design: dose 2 mg/kg, route intravenous. It counts as ADME, organism-based. Conditions: in vivo. The method in brief:
(§1)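 C57BL/6 mice were dosed orally at 50 mg/kg (one analog at 25 mg/kg) in 5% Tween-80. They were also dosed intravenously at 2 mg/kg in 60% PEG-200. Oral bioavailability, half-life and intrinsic clearance come from these dosings.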

Data set [5] is described as follows: Oral bioavailability in C57BL/6 mouse at 50 mg/kg, po administered in 5% Tween-80. It is filed as ADME, organism-based. Conditions: in vivo. The method in brief: as §1
The nature of data set [6]: Half life in C57BL/6 mouse at 50 mg/kg, po and 2 mg/kg, iv. Conditions: in vivo. It is filed as ADME, organism-based. The method in brief:
as §1

Data set [7] is described as follows: Cmax in C57BL/6 mouse at 50 mg/kg, po administered in 5% Tween-80. It counts as ADME, organism-based. More on the design: dose 50 mg/kg, route oral. Conditions: in vivo. The gist of the method:
as §1

The test system of data set [8] is Mus musculus. In words: Drug metabolism in Mrp2 (-/-) mouse assessed as (2S,3S,4S,5R,6S)-6-(7-(4-fluoro-2,6-dimethylbenzyloxy)-4-(thiophen-3-yl)-2-naphthoyloxy)-3,4,5-trihydroxytetrahydro-2H-pyran-2-carboxylic acid recovery in bile at 2 mg/kg, po up to 24 hrs. Conditions: in vivo.
Data set [9] is described as follows: Oral bioavailability in C57BL/6 mouse at 25 mg/kg, po administered in 5% Tween-80. It is filed as ADME, organism-based. Conditions: in vivo. The method in brief:
as §1

Data set [10] can be described thus: Cmax in C57BL/6 mouse at 25 mg/kg, po administered in 5% Tween-80. It counts as ADME, organism-based. More on the design: dose 25 mg/kg, route oral. Conditions: in vivo. The gist of the method:
as §1

Bounds are passed on as bounds.

By Ki is commonly meant the dissociation constant of the complex between target and ligand, obtained from inhibition or displacement. The term IC50 denotes the point on the concentration scale where inhibition reaches its midpoint. In the case of `O=C(O)c1cc(-c2ccc(C(O)C(F)(F)F)cc2)c2ccc(-c3ccc(C(F)(F)F)cc3)cc2c1` (stereo not drawn), the Ki in data set [1] came to 14 nM. Moreover, the IC50 amounted to 5 nM in data set [2] and 13 nM on P2Y purinoceptor 14.
As for `O=C(O)c1cc(-c2ccccc2)c2ccc(OCc3ccccc3)cc2c1`, in data set [1], the Ki was determined as 160 nM. The IC50 (in data set [2]; at P2Y purinoceptor 14) was 3500 nM throughout.
The half-life is the time needed for the level to fall by half in the phase considered. As a reminder, the Cmax is the peak of the concentration-time curve. On to `O=C(O)c1cc(-c2ccc([C@@H](O)C(F)F)cc2)c2ccc(-c3ccc(C(F)(F)F)cc3)cc2c1`, for which, in [3], the remaining at 2 h, 20 µM is 39%. The affinity in data set [1], expressed as Ki, was 4 nM. In the data set on Mus musculus [4], this molecule registered a CL of 1.6 mL/min/kg. In [5], the bioavailability is 67%. Besides, the half-life in data set [6] is 180 min. In data set [7], this molecule came in with a Cmax of 113 µM. In addition, the figures for the IC50 (in [2]; at P2Y purinoceptor 14) were 1 nM and 8 nM, respectively.
In turn, `Cc1cccc(C)c1COc1ccc2c(-c3ccsc3)cc(C(=O)O)cc2c1` yielded a Ki in data set [1] of 16 nM. Also, the IC50 came to 6 nM in data set [2] and 26 nM at P2Y purinoceptor 14.
Turning to `O=C(O)c1cc(-c2cscc2C(O)(C(F)(F)F)C(F)(F)F)c2ccc(-c3ccc(OC(F)(F)F)cc3)cc2c1`, the remaining at 2 h, 20 µM in data set [3] came out at 91%. Also, in data set [1], the Ki was found to be 54 nM. This molecule also had a CL in the data set on Mus musculus [4] of 1.9 mL/min/kg. In [5], the bioavailability is 45%. In data set [6], this molecule gave a half-life of 246 min. The Cmax in [7] worked out at 37 µM. Moreover, the IC50 came out at 91 nM in data set [2] and 350 nM at P2Y purinoceptor 14.
For `CS(=O)(=O)c1cscc1-c1cc(C(=O)O)cc2cc(-c3ccc(OC(F)(F)F)cc3)ccc12`, the remaining at 2 h, 20 µM in [3] stood at 16%. The molecule further had a Ki in data set [1] of 32 nM. The molecule further had a CL in the data set with Mus musculus [4] of 3.7 mL/min/kg. In addition, the bioavailability in [5] came to 4%. In data set [6], this molecule showed a half-life of 192 min. In [7], the concentration peaked (Cmax) at 16 µM. In addition, the IC50 in data set [2] was 86 nM.
`O=C(O)c1cc(-c2ccccc2)c2ccc(Oc3ccccc3)cc2c1` registered a Ki in data set [1] of 1500 nM. Further, the IC50 amounted to 4100 nM in data set [2] and 4900 nM at P2Y purinoceptor 14.
For the molecule `O=C(O)c1cc2cc(-c3ccc(OC(F)(F)F)cc3)ccc2c(-c2ccsc2)c1F`, the remaining at 2 h, 20 µM in data set [3] came out at 85%. This molecule also gave a Ki in data set [1] of 110 nM. The molecule further showed a CL in the data set on Mus musculus [4] of 3.3 mL/min/kg. In addition, in data set [5], the bioavailability is 129%. Also, in [6], the half-life was 258 min. The molecule further registered a Cmax in [7] of 89 µM. For the same molecule, the figures for the IC50 (in data set [2]; on P2Y purinoceptor 14) were 110 nM and 380 nM, respectively.
`O=C(O)c1cc(-c2ccccc2)c2ccc(OCc3c(Cl)cccc3Cl)cc2c1`: in [1], the affinity, expressed as Ki, was 29 nM. The IC50 was found to be 91 nM in [2] and 190 nM on P2Y purinoceptor 14.
The molecule `COc1ccc2c(-c3ccccc3)cc(C(=O)O)cc2c1` yielded a Ki in [1] of 4000 nM.
With `Cc1cc(F)cc(C)c1COc1ccc2c(-c3ccsc3)cc(C(=O)O)cc2c1`, the remaining at 2 h, 20 µM in data set [3] amounted to 8%. For the same molecule, the Ki in data set [1] worked out at 14 nM. In the data set on Mus musculus [4], this molecule came in with a CL of 7.1 mL/min/kg. The bioavailability in data set [5] worked out at 12%. Moreover, the half-life in [6] was 162 min. This molecule registered a Cmax in [7] of 23 µM. Besides, the 50% inhibitory concentration (IC50) in data set [2] was 4 nM; at P2Y purinoceptor 14, 14 nM. For the same molecule, the Activity in the data set on Mus musculus [8] was greater than 99%.
In data set [1], `Cc1cccc(C)c1COc1ccc2c(OCc3ccccc3)cc(C(=O)O)cc2c1` returned a Ki of 21 nM. The IC50 in data set [2] came to 89 nM; at P2Y purinoceptor 14, 110 nM.
Take `Cc1cccc(C)c1COc1ccc2ccc(C(=O)O)cc2c1`: the IC50 in [2] was determined as 6500 nM; at P2Y purinoceptor 14, 13000 nM.
On the same counts, the results for `O=C(O)c1ccc(COc2ccc3c(-c4ccccc4)cc(C(=O)O)cc3c2)cc1` are greater than 40000 nM and greater than 13000 nM.
As for `O=C(O)c1cc2cc(-c3ccc(OC(F)(F)F)cc3)ccc2c(-c2ccsc2)c1O`, in data set [3], the remaining at 2 h, 20 µM is 93%. Also, the Ki in data set [1] turned out to be 170 nM. In the data set with Mus musculus [4], this molecule displayed a CL of 7.6 mL/min/kg. In [6], this molecule gave a half-life of 780 min. In data set [7], this molecule gave a Cmax of 34 µM. Also, the values for the IC50 (in data set [2]; on P2Y purinoceptor 14) were 490 nM and 1300 nM, respectively.
Consider `O=C(O)c1cc(-c2ccc([C@H](O)C(F)(F)F)cc2)c2ccc(-c3ccc(C(F)(F)F)cc3)cc2c1`, for which the Ki in data set [1] came out at 21 nM. Moreover, the results for the IC50 (in data set [2]; at P2Y purinoceptor 14) were 11 nM and 51 nM, respectively.
In data set [1], `Cc1cccc(C)c1COc1ccc2c(-c3ccccc3)cc(C(=O)O)cc2c1` came in with a Ki of 42 nM. The IC50 in [2] came to 41 nM; on P2Y purinoceptor 14 it was 110 nM.
As for `CS(=O)(=O)c1ccc(-c2cc(C(=O)O)cc3cc(-c4ccc(C(F)(F)F)cc4)ccc23)cc1`, the affinity in data set [1] corresponds to a Ki of 7 nM. The values for the IC50 (in data set [2]; on P2Y purinoceptor 14) were 7 nM and 20 nM, respectively.
Turning to `Cc1cccc(C)c1OCc1ccc2c(-c3ccccc3)cc(C(=O)O)cc2c1`, in data set [1], the Ki was determined as 340 nM. Besides, the figures for the IC50 (in data set [2]; on P2Y purinoceptor 14) were 1500 nM and 2100 nM, respectively.
As for `O=C(O)c1cc(-c2ccsc2)c2ccc(-c3ccc(OC(F)(F)F)cc3)cc2c1`, the remaining at 2 h, 20 µM in data set [3] is 62%. Moreover, the bioavailability in data set [9] was found to be 92%. Moreover, the affinity in data set [1], expressed as Ki, was 29 nM. The molecule also came in with a CL in the data set with Mus musculus [4] of 18 mL/min/kg. The molecule further had a half-life in [6] of 66 min. Also, the IC50 came out at 14 nM in [2] and 54 nM on P2Y purinoceptor 14. Moreover, the concentration in data set [10] peaked (Cmax) at 18 µM.
In the case of `O=C(O)c1cc(-c2ccc([C@@H](O)C(F)(F)F)cc2)c2ccc(-c3ccc(C(F)(F)F)cc3)cc2c1`, in data set [1], the affinity corresponds to a Ki of 10 nM. The IC50 is 1 nM in [2] and 4 nM on P2Y purinoceptor 14.

These data come from ChEMBL document CHEMBL1773017, “The identification of 4,7-disubstituted naphthoic acid derivatives as UDP-competitive antagonists of P2Y14” (Bioorg Med Chem Lett, 2011).
